Series [1] has as its system HeLa cells. Briefly: Mitochondrial membrane potential with JC-1 probe, live-cell confocal microscopy. The class given is cell-based, human. The conditions noted are these: 2 μM JC-1 probe, excitation 488 nm, NP5 after 30 min incubation. An outline of the steps:
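Live HeLa cells were exposed to the test peptide materials for set times, then stained with 2 μM JC-1 followed by Hoechst 33342 before imaging. Confocal microscopy, both channels excited at 488 nm: monomer green at 510–550 nm, J-aggregate red at 585–649 nm; nuclei at ex 405/em 420–480 nm. Green and red fluorescence were compared. CCCP was run alongside.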

Series [2] deals with HeLa cells. The class given is cell-based, human.
The nature of series [3]: Hydrodynamic diameter by dynamic light scattering. The class given is physicochemical. The conditions noted are these: DLS; nanoparticles via photo-PISA at solids content of 15 wt.%.

“poly[(KLAAm10-co-DMA10)-b-(DAAm280-co-DMA120)] [NP5]”: the “red fluorescence of JC-1 J-aggregates (mitochondrial membrane potential)” value in the series on HeLa cells [1] is on record as “almost no red emission”.

Take “poly[(KLAAm10-co-DMA30)-b-(DAAm280-co-DMA120)] [NP3]”: the “cytotoxicity in HeLa cells” value with HeLa cells [2] is reported as “dose-dependent cytotoxicity”. Besides, the “Dh (hydrodynamic diameter)” value in series [3] was 105 nm.

The values are drawn from paper PMC7722202 (Angewandte Chemie (International ed. in English), 2020).
